Experimental data taken from ChEMBL document CHEMBL1128708, “Synthesis of alkyl chain-modified ether lipids and evaluation of their in vitro cytotoxicity” (J Med Chem, 1995).

What was measured:
HL-60 [1] = test: Cytotoxicity measured in HL-60 leukemic cells after a 24 hr incubation period.; assay type: functional, cell-based, Homo sapiens
In short: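 HL-60 cells kept in RPMI-1640 with 5% heat-inactivated FCS, penicillin/streptomycin and 2 mM L-glutamine, >90% viable before use. 10^6 cells/mL exposed 24 h to 2.5–160 μM (twofold steps). Viability by trypan blue exclusion, as % viable cells versus total control cells. IC50 taken as the concentration giving 50% mortality. Two experiments in triplicate; compounds with IC50 >30 μM tested once.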

[2] = Partition coefficient (logP); assay type: physicochemical; details: octanol/water
In short: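 Calculated rather than measured, for the C-1 chain including the ether O atom, by the Viswanadhan atom-based method.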

Rattus norvegicus = species: Rattus norvegicus; test: Maximal non-erythrolytic concentration(MNEC) was measured in erythrocytes from rat citreated blood; assay type: functional
In short: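 Rat citrated-blood erythrocytes washed in HBSS and mixed 9:1 with test solution for 30 min at 37 °C. Lysis read spectrophotometrically at 546 nm. Value reported as the maximal concentration (μM) causing no erythrolysis.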

A-431 = test: Antiproliferative activity of compound was measured on human tumor cell line A431.; assay type: functional, cell-based
In short: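 Adherent cells trypsinized and seeded at 5000 cells/cm2, grown in RPMI-1640 with 10% heat-inactivated FCS and 2 mM L-glutamine. After 24 h, graded concentrations dissolved in complete medium were added for 48 h (final EtOH ≤0.2%). Cells fixed with 10% TCA and stained with 0.4% SRB in 1% acetic acid. Dye solubilized in 10 mM Tris pH 10.4 and read at 550 nm, background-corrected. IC50 from dose–response curves; two to five experiments, eight replicates each.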

HL-60 [3] = test: Antiproliferative activity of compound was measured on human tumor cell line HL-60.; assay type: functional, cell-based
In short: (§1)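 Suspension cells at 1 × 10^6 cells/mL in RPMI-1640 with 10% heat-inactivated FCS and 2 mM L-glutamine, 37 °C, 5% CO2. Incubated 120 h with graded ether lipid concentrations (final EtOH ≤0.2%), then counted electronically. IC50 from dose–response curves; two experiments in duplicate, average ± SD.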

K562 = test: Antiproliferative activity of compound was measured on human tumor cell line K-562.; assay type: functional, cell-based; in short: as §1

SMILES | IC50 (HL-60 [1]; Homo sapiens, HL-60, 24 h) | logP ([2]; read-out: logP) | MNEC (Rattus norvegicus) | further results
COC(COCCCCCCCCCCC(=O)c1ccccc1)COP(=O)([O-])OCC[N+](C)(C)C (stereo unspecified) | > 160 µM | 4.29 | >200 µM | –
CCCCCCCCCCCC(=O)CCCCCCOCC(COP(=O)(O)OC[C@@H](N)C(=O)O)OC (stereo partly specified) | > 160 µM | – | >200 µM | –
CCCCCCCCC(CCCCCCOCC(COP(=O)([O-])OCC[N+](C)(C)C)OC)c1ccccc1 (stereo unspecified) | 30.7 µM | 7.13 | 5 µM | –
CCCCCCCCCCCC(CCCCCC)CCCCCCOCC(COP(=O)([O-])OCC[N+](C)(C)C)OC (stereo unspecified) | 50 µM | – | >200 µM | logP [2]: 9.08
COC(COCCCCCCCCCCC(O)c1ccccc1)COP(=O)([O-])OCC[N+](C)(C)C (stereo unspecified) | > 160 µM | 4.7 | >200 µM | –
CCCCCCCCCCCCCCCCOP(=O)([O-])OCC[N+](C)(C)C [MILTEFOSINE] | 20.4 µM | – | 2 µM | –
CCCCC(CCCC)CCCCCCOCC(COP(=O)([O-])OCC[N+](C)(C)C)OC (stereo unspecified) | 54 µM | 5.51 | 20 µM | –
CCCCCCCCCCCCCCCCCCOCC(COP(=O)(O)OC[C@@H](N)C(=O)O)OC (stereo partly specified) | 25.2 µM | – | >200 µM | –
CCCCCCC(=O)CCCCCCCCCCCOCC(COP(=O)(O)OC[C@@H](N)C(=O)O)OC (stereo partly specified) | 30 µM | – | >200 µM | –
CCCCCCC(O)CCCCCCCCCCCOCC(COCCCCC[N+](C)(C)C)OC.[Br-] (stereo unspecified) | 25.6 µM | – | 50 µM | –
CCCCCCC(=O)CCCCCCCCCCCOCC(COP(=O)([O-])OCC[N+](C)(C)C)OC (stereo unspecified) | 45 µM | 5.92 | 50 µM | IC50 (A-431; Homo sapiens, A-431): 40.6 µM; IC50 (HL-60 [3]; Homo sapiens, HL-60): 12.3 µM; IC50 (K562; Homo sapiens, K562): 84.5 µM
CCCCCCCCCCCCCCCCC(=O)COCC(COP(=O)([O-])OCC[N+](C)(C)C)OC (stereo unspecified) | 3.5 µM | 6.29 | 5 µM | IC50 (A-431; Homo sapiens, A-431): 14.2 µM; IC50 (HL-60 [3]; Homo sapiens, HL-60): 1.3 µM; IC50 (K562; Homo sapiens, K562): 9 µM
COC(COCCCCCCCCCCCCCCCCc1ccccc1)COP(=O)([O-])OCC[N+](C)(C)C (stereo unspecified) | 13.2 µM | 7.59 | 10 µM | –
CCCCCCCCCCCC(=O)CCCCCCOCC(COCCCCC[N+](C)(C)C)OC.[Br-] (stereo unspecified) | 4.2 µM | – | 5 µM | –
CCCCCCCCCCCCCCCCCCOCC(COCCCCC[N+](C)(C)C)OC.[Br-] (stereo unspecified) | 8 µM | – | 5 µM | –
CCCCCCCCC(CCCCCCCC)CCCCCCOCC(COP(=O)([O-])OCC[N+](C)(C)C)OC (stereo unspecified) | 52 µM | 8.68 | >200 µM | –
CCCCCCCCCCCC(=O)CCCCCCOCC(COP(=O)([O-])OCC[N+](C)(C)C)OC (stereo unspecified) | 9.1 µM | 5.92 | 20 µM | IC50 (A-431; Homo sapiens, A-431): 21.1 µM; IC50 (HL-60 [3]; Homo sapiens, HL-60): 3 µM; IC50 (K562; Homo sapiens, K562): 41.4 µM
CCCCCCCCCCCC(=O)CCCCCCOC[C@@H](COP(=O)([O-])OCC[N+](C)(C)C)OC | 5.9 µM | 5.92 | 20 µM | IC50 (HL-60 [1]; hl-60): 11.3 µM; IC50 (A-431; Homo sapiens, A-431): 19.7 µM; IC50 (A-431; a-431): 21.8 µM; IC50 (HL-60 [3]; Homo sapiens, HL-60): 4.4 µM; IC50 (HL-60 [3]; hl-60): 3 µM; IC50 (K562; Homo sapiens, K562): 40.2 µM; IC50 (K562; k562): 39.2 µM
CCCCCCCCCCCCCCC(=O)CCCOCC(COP(=O)([O-])OCC[N+](C)(C)C)OC (stereo unspecified) | 4.1 µM | 5.92 | 10 µM | IC50 (A-431; Homo sapiens, A-431): 13.5 µM; IC50 (HL-60 [3]; Homo sapiens, HL-60): 1.1 µM; IC50 (K562; Homo sapiens, K562): 10.5 µM
CCCCCCC(CCCCCC)CCCCCCCCCCCOCC(COP(=O)([O-])OCC[N+](C)(C)C)OC (stereo unspecified) | 46 µM | – | >200 µM | logP [2]: 9.08
CCCCCCCCCCCCCCCCCCOCC(COP(=O)([O-])OCC[N+](C)(C)C)OC (stereo unspecified) [EDELFOSINE] | 6.1 µM | 6.77 | 2 µM | IC50 (A-431; Homo sapiens, A-431): 13.5 µM; IC50 (HL-60 [3]; Homo sapiens, HL-60): 1 µM; IC50 (K562; Homo sapiens, K562): 6.1 µM
CCCCCCCCCCCC(C)CCCCCCOCC(COP(=O)([O-])OCC[N+](C)(C)C)OC (stereo unspecified) | 8.9 µM | 7.1 | 5 µM | –
